Laboratory results as given in article PMC10963893 (eBioMedicine, 2024).
Converted amounts (≈) assume the structure as drawn.

How the values were obtained:
K. pneumoniae Ecl8 = experiment: Broth micro-dilution MIC / dose-response growth inhibition; assay type: cell-based, Klebsiella pneumoniae; settings: for MIC: Klebsiella pneumoniae, ECL8, read-out: K. pneumoniae Ecl8 MIC; for K. pneumoniae Ecl8 Interp.: S/R interpretation by EUCAST breakpoint, ECOFF or fold vs QC strain
K. pneumoniae NCTC 13438 = experiment: as above; assay type: cell-based, Klebsiella pneumoniae; settings: for MIC: Klebsiella pneumoniae, NCTC13438, read-out: K. pneumoniae NCTC 13438 MIC; for K. pneumoniae NCTC 13438 Interp.: S/R interpretation by EUCAST breakpoint, ECOFF or fold vs QC strain
A. baumannii NCTC 13424 = experiment: as above; assay type: cell-based, Acinetobacter baumannii; settings: for MIC: Acinetobacter baumannii, NCTC13424, read-out: A. baumannii NCTC 13424 MIC; for A. baumannii NCTC 13424 Interp.: S/R interpretation by EUCAST breakpoint, ECOFF or fold vs QC strain
[1] = test system: primary screening strains (A. baumannii NCTC 13424, K. pneumoniae NCTC 13438, K. pneumoniae Ecl8); experiment: HTS / susceptibility assay with the primary screening strains; assay type: cell-based; settings: 50 mg L^−1, positive control
Summary of the method: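 Broth microdilution (EUCAST method adapted to 384-well); inoculum 5 × 10^5 CFU mL−1 (OD600 0.0005); static at 37 °C in 5% CO2 for 24 h (K. pneumoniae) or 20 h (A. baumannii); compound at one concentration in duplicate, or two concentrations (1.4–68.0 μM, 0.5% DMSO) singly for one library; OD600 read; % growth inhibition normalised between apramycin 50 mg L−1 and DMSO wells; actives called at 3σ.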

Row | Compound | MIC (K. pneumoniae Ecl8) | MIC (K. pneumoniae NCTC 13438) | MIC (A. baumannii NCTC 13424) | K. pneumoniae Ecl8 Interp. (K. pneumoniae Ecl8) | K. pneumoniae NCTC 13438 Interp. (K. pneumoniae NCTC 13438) | A. baumannii NCTC 13424 Interp. (A. baumannii NCTC 13424) | growth inhibition of primary screening strains [1]
1 | NCC[C@H](O)C(=O)N[C@@H]1C[C@H](N)[C@@H](O[C@H]2O[C@H](CN)[C@@H](O)[C@H](O)[C@H]2O)[C@H](O)[C@H]1O[C@H]1O[C@H](CO)[C@@H](O)[C@H](N)[C@H]1O [Amikacin] | 2 µg/mL (≈ 3.42 µM) | 64 µg/mL (≈ 109 µM) | > 512 µg/mL | S | R | R | –
2 | CN[C@@H]1[C@@H](O[C@H]2O[C@H](CO)[C@@H](N)[C@H](O)[C@H]2O)OC2C[C@@H](N)[C@@H](O[C@H]3[C@H](O)[C@@H](O)[C@H](N)C[C@@H]3N)OC2[C@@H]1O (some centres unmarked) [Apramycin] | 4 µg/mL (≈ 7.41 µM) | 4 µg/mL (≈ 7.41 µM) | 8 µg/mL (≈ 14.8 µM) | S ^c | S ^c | S ^c | completely inhibited the growth
3 | O=C(N[C@H](CO)[C@H](O)c1ccc([N+](=O)[O-])cc1)C(Cl)Cl [Chloramphenicol] | 4 µg/mL (≈ 12.4 µM) | 32 µg/mL (≈ 99 µM) | 64 µg/mL (≈ 198 µM) | S | R | – | –
4 | O=C(O)c1cn(C2CC2)c2cc(N3CCNCC3)c(F)cc2c1=O [Ciprofloxacin] | – | > 512 µg/mL | – | – | – | R | –
5 | C[C@@H]1O[C@@H]1P(=O)(O)O [Fosfomycin] | 64 µg/mL (≈ 464 µM) | 16 µg/mL (≈ 116 µM) | 64 µg/mL (≈ 464 µM) | R | S | – | –
6 | CN(C)c1ccc(O)c2c1C[C@H]1C[C@H]3[C@H](N(C)C)C(O)=C(C(N)=O)C(=O)[C@@]3(O)C(O)=C1C2=O [Minocycline] | 2 µg/mL (≈ 4.37 µM) | 4 µg/mL (≈ 8.74 µM) | 4 µg/mL (≈ 8.74 µM) | S ^b | S ^b | S ^b | –
7 | Cc1cc(NS(=O)(=O)c2ccc(N)cc2)no1 [Sulfamethoxazole] | 64 µg/mL (≈ 253 µM) | > 512 µg/mL | > 512 µg/mL | R ^c | R ^c | R ^c | –
8 | NC[C@H]1O[C@H](O[C@H]2[C@H](O)[C@@H](O[C@H]3O[C@H](CO)[C@@H](O)[C@H](N)[C@H]3O)[C@H](N)C[C@@H]2N)[C@H](N)C[C@@H]1O [Tobramycin] | 1 µg/mL (≈ 2.14 µM) | 32 µg/mL (≈ 68.4 µM) | > 512 µg/mL | S | R | R | –
9 | COc1cc(Cc2cnc(N)nc2N)cc(OC)c1OC [Trimethoprim] | 4 µg/mL (≈ 13.8 µM) | > 512 µg/mL | 128 µg/mL (≈ 441 µM) | S | R | R | –
10 | Colistin | – | – | – | S ^b | S ^b | S ^b | –
11 | Polymyxin B | – | – | – | S ^c | S ^c | S ^c | –

Continued by falling MIC (K. pneumoniae Ecl8), values first:

Row | MIC (K. pneumoniae Ecl8) | MIC (K. pneumoniae NCTC 13438) | MIC (A. baumannii NCTC 13424) | Compound | K. pneumoniae Ecl8 Interp. (K. pneumoniae Ecl8) | K. pneumoniae NCTC 13438 Interp. (K. pneumoniae NCTC 13438) | A. baumannii NCTC 13424 Interp. (A. baumannii NCTC 13424) | growth inhibition of primary screening strains [1]
12 | 1 µg/mL (≈ 2.09 µM) | 4 µg/mL (≈ 8.38 µM) | > 512 µg/mL | CNC(C)C1CCC(N)C(OC2C(N)CC(N)C(OC3OCC(C)(O)C(NC)C3O)C2O)O1 (centres unmarked) [Gentamicin] | S | R | R | –
13 | 1 µg/mL (≈ 2.25 µM) | 4 µg/mL (≈ 9 µM) | 256 µg/mL (≈ 576 µM) | CN(C)[C@@H]1C(O)=C(C(N)=O)C(=O)[C@@]2(O)C(O)=C3C(=O)c4c(O)cccc4[C@@](C)(O)[C@H]3C[C@@H]12 [Tetracycline] | S ^b | S ^b | R ^b | –
14 | 0.5 µg/mL (≈ 0.915 µM) | 512 µg/mL (≈ 937 µM) | 64 µg/mL (≈ 117 µM) | CC(C)(O/N=C(\C(=O)N[C@@H]1C(=O)N2C(C(=O)[O-])=C(C[n+]3ccccc3)CS[C@H]12)c1csc(N)n1)C(=O)O [Ceftazidime] | S | R | R | –
15 | 0.25 µg/mL (≈ 0.574 µM) | > 512 µg/mL | 32 µg/mL (≈ 73.5 µM) | C[C@H]1[C@H](NC(=O)/C(=N\OC(C)(C)C(=O)O)c2csc(N)n2)C(=O)N1S(=O)(=O)O [Aztreonam] | S | R | – | –
16 | 0.25 µg/mL (≈ 0.835 µM) | 128 µg/mL (≈ 428 µM) | 128 µg/mL (≈ 428 µM) | C[C@@H](O)[C@H]1C(=O)N2C(C(=O)O)=C(SCCN=CN)C[C@H]12 [Imipenem] | S | R | R | –
17 | 0.12 µg/mL (≈ 0.25 µM) | 128 µg/mL (≈ 266 µM) | 32 µg/mL (≈ 66.6 µM) | CO/N=C(\C(=O)N[C@@H]1C(=O)N2C(C(=O)[O-])=C(C[N+]3(C)CCCC3)CS[C@H]12)c1csc(N)n1 [Cefepime] | S | R | R | –
18 | 0.12 µg/mL (≈ 0.332 µM) | 128 µg/mL (≈ 354 µM) | 32 µg/mL (≈ 88.6 µM) | C[C@H]1COc2c(N3CCN(C)CC3)c(F)cc3c(=O)c(C(=O)O)cn1c23 [Levofloxacin] | S | R | R | –
19 | 0.06 µg/mL (≈ 0.132 µM) | 256 µg/mL (≈ 562 µM) | 512 µg/mL (≈ 1120 µM) | CO/N=C(\C(=O)N[C@@H]1C(=O)N2C(C(=O)O)=C(COC(C)=O)CS[C@H]12)c1csc(N)n1 [Cefotaxime] | S | R | R | –
20 | 0.06 µg/mL (≈ 0.156 µM) | – | 64 µg/mL (≈ 167 µM) | C[C@@H](O)[C@H]1C(=O)N2C(C(=O)O)=C(S[C@@H]3CN[C@H](C(=O)N(C)C)C3)[C@H](C)[C@H]12 [Meropenem] | S | R | R | –
